Shown are actives, neighbours in structure and some others; about 4.8% of the full set was active somewhere.
XBP1 UPR activ – activators of adaptive XBP1 UPR arm, primary screen, cell-based, CHO-XBP1 luciferase reporter, luminescence, uHTS | IRE1-XBP1 UPR activation; percent of tunicamycin response, DMSO as zero | activation, % at 20 µM | 0.33% of 330,000 active | AID 463104, 2010;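 active = versus positive control, 20 µM dose yields 30% or more activation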;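 note: 100% = tunicamycin at 10 µg/mL and 0% = DMSO only wells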
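Material: CHO-XBP1 cells stably carrying IRE1-XBP1-driven luciferase reporter | Medium: F12 with 10% serum | Compound dosing: 20 µM single concentration, DMSO 1% | Incubation: Overnight seeding at 37 °C, 6 h compound treatment at 37 °C | Detection: Steady-Glo luminescence read | Read-out basis: % activation of reporter signal versus tunicamycin and DMSO controls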
CSC inhib – cancer stem cell viability inhibitors, primary screen, luminescence. inhibition, % at 7.5 µM. 1.1% of 300,000 active. AID 2717, 2010. cancer stem cell-like cells viability; in the data active = inhibition above about 75%; inconclusive = no clear call, values can overlap the other calls; tested in HMLE shEcad cells
SKKanGAS inh – S. pyogenes SKKanGAS growth inhibitors in kanamycin, primary screen, streptokinase expression inhibitor project, SKKanGAS strain, BacTiter-Glo luminescence | 6 h | inhibition, % at 7.5 µM | 1.3% of 300,000 active;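 active = mean replicate score, as percent of positive control median, at least 50; inconclusive = mean below 50 but one replicate at or above 50; inactive = mean and every replicate below 50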;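 note: strain carries kanamycin resistance gene driven by streptokinase promoter and grows in 40 µg/ml kanamycin; loss of luminescence reflects streptokinase promoter inhibition or plain growth inhibition; 0% = median of DMSO wells and 100% = positive control at its reference dose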
Mdm2-MdmX inh – inhibitors of human Mdm2-MdmX association, primary screen, cell-based, luminescence, split luciferase, SaOS-2, uHTS | Protein Mdm4 (Homo sapiens) + E3 ubiquitin-protein ligase Mdm2 (Homo sapiens), … | SaOS-2 split-luciferase Mdm2/MdmX complementation | inhibition, % at 8 µM | 3% of 330,000 active;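 active = inhibition of at least 50% at 8 µM in the primary screen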
UPR CHOP act – activators of apoptotic CHOP UPR arm, primary screen, cell-based, CHO-CHOP luciferase reporter, luminescence, uHTS; AID 449763, 2010; 0.34% of 330,000 active; activation, % at 10 µM; UPR activation; percent of tunicamycin response over DMSO baseline;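 active = at 10 µM dose, activation of 40% or more, normalized to positive control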;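 note: 100% = tunicamycin at 10 µg/mL and 0% = DMSO alone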
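Evaluation: % reporter activation, DMSO baseline versus tunicamycin full activation; System: CHO-CHOP luciferase reporter cell line; Input: 500 cells/well; Incubation: 6 h compound treatment, 37 °C; Measured by: Steady-Glo luciferase luminescence; Dosing: one dose, 10 µM in 0.5% DMSO; Buffer or medium: F12 medium, 10% FBS; Benchmarks: positive tunicamycin 10 µg/mL, negative DMSO alone.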
Beta apoptosis – inhibitors of cytokine-induced beta cell apoptosis, primary screen, luminescence | INS-1E cytokine-induced death, ATP luminescence, 48 h; percent of positive-control rescue, neutral wells zero | protection from apoptosis, % (concentration not given with the values) | 0.8% of 300,000 active | AID 435005, 2010;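 active = Every replicate reaches about 75%, or at least half do and their mean reaches it too, limit read from the data; inconclusive = At least half of replicates reach the limit but their mean does not; inactive = Under half of replicates reach the limit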;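 note: 0% = cytokine-treated negative control wells and 100% = positive control rescue; higher means more ATP so stronger rescue from cytokine killing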
An asterisk follows results filed as active; ? = inconclusive; / = no result shown.

SMILES	XBP1 UPR activ	CSC inhib	SKKanGAS inh	Mdm2-MdmX inh	UPR CHOP act	Beta apoptosis
Cc1nnnn1/C(=C\c1ccccc1)C(=O)OCC(=O)NC(C)(C)C	-3	-12	-1	37	-1	-14
Cc1nc(N2CCC(C)CC2)c2c(C)c(C(=O)Nc3ccccc3C(F)(F)F)sc2n1	-1	44	58*	7	-1	1
CC(=O)c1ccc(OCc2cc(C(=O)N(C)CCOc3ccc(C)cc3)no2)cc1	-3	9	-5	-68	4	-2
CCc1ccc2[nH]c(O)c(N=Nc3nc(-c4ccccc4)cs3)c2c1	1	45	53*	20	-2	22
Cc1ccccc1N1CCN(S(=O)(=O)c2nnc(NC(=O)CC(C)C)s2)CC1	3	6	3	-4	0	-7
CC(=O)Nc1cc2nc(C)n(Cc3ccc([N+](=O)[O-])cc3)c2nc1C	-5	-15	2	-16	1	-6
O=C(Nc1ccc(S(=O)(=O)N2CCCCC2)cc1)c1ccc(CN2CCc3ccccc3C2)cc1	0	41	9	25	3	107*
COc1cccc(-n2c(SCc3cc(=O)oc4cc(O)c(O)cc34)nc3ccccc3c2=O)c1	/	100*	35	/	/	-6
Cc1cc(C(=O)N/N=C/c2cc(Cl)cc([N+](=O)[O-])c2O)c2ccccc2n1	0	45	114*	20	2	5
Cc1ccc(-c2csc(N3CCN(S(=O)(=O)c4ccc5c(c4)NC(=O)CO5)CC3)n2)cc1	-4	15	11	33	3	17
COC(/C(=N/O)c1ccc(Cl)cc1)c1ccccc1 (stereo not given)	3	6	10	10	13	100*
Cc1ccc(S(=O)(=O)NCc2ccncc2)cc1C	1	-11	-2	15	1	90*
COc1ccc(/C=C/C(=O)NC(=S)NNC(=O)c2cccnc2)cc1	-3	13	60*	-14	0	7
Cc1cc(C(=O)N/N=C/c2cc(Br)cc(Br)c2OC(=O)c2ccccc2)n[nH]1	5	/	18	48	6	94*
O=C(NNc1c2ccccc2nc2ccccc12)c1ccc(O)cc1O	16	19	51*	-5	-1	17
CC(C)(C)c1cc(C(=O)NNc2ccc(OC(F)(F)F)cc2)n(Cc2ccccc2)n1	-3	78*	11	15	-1	6
CC(C)(CN1CCN(C(c2ccccc2)c2ccccc2)CC1)NS(=O)(=O)c1ccccc1	-3	98*	-1	6	1	15
CC(NC(=O)Cc1ccc(Br)cc1)c1ccccc1 (stereo not given)	-4	-8	4	17	0	-3
COc1ccc(CN(C)CC(=O)Nc2cc3oc4ccccc4c3cc2OC)c(OC)c1	-1	84*	2	25	1	6
COc1ccc(CCn2c(NN=C(C)C)nc3c2c(=O)[nH]c(=O)n3C)cc1	-3	-2	5	32	0	3
CC(C)(C)c1ccc(-c2nc(NCc3cccnc3)c3ccccc3n2)cc1	1	133*	27	11	9	12
CC(Oc1ccc(Cl)cc1)C(=O)N(C)CC(=O)Nc1ccc(N2CCOCC2)cc1 (stereo not given)	-1	-8	1	7	2	-5
Cc1ccc(-c2cc(-c3ccccc3)nc(NN)n2)cc1	-2	83*	43	44	-2	1
